Results taken from PubChem BioAssay AID821 (SRMLSC, 2007).
Activity calls are given as the source filed them.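 How the source made its calls: active means compounds whose fitted half-maximal concentration for reducing fibroblast viability is 100 µM or lower; inactive means the rest.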

System: not listed separately
Assay: LL 47 lung fibroblast growth inhibition, concentration-response, selectivity test for endothelial growth inhibitor program, cellular, luminescent ATP readout (AID 821);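 further: cells exposed to compound for 72 h at 37 °C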;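 on viability: 100% = median of untreated cell-only wells and 0% = no luminescence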
Details: LL 47 lung fibroblast viability, ATP luminescence; at 20 µM (top of the series)
Method in brief: (§1)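 Assay system: LL 47 human lung fibroblasts; Compound: dose series 0.039–20 µM final, 0.2% DMSO; Schedule: 72 h compound treatment at 37 °C after overnight attachment; Technique: CellTiter-Glo luminescence; Evaluation: percent viability relative to untreated wells, EC50 via 4-parameter fit.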

| SMILES | viability |
| --- | --- |
| N=C1C(c2nc(-c3ccc(Cl)cc3)cs2)=C(O)CN1CCCN1CCOCC1 | 118% (inactive) |
| Cc1ccc(Cn2c(=S)[nH]c3ccc(N4CCOCC4)cc3c2=O)o1 | 85% (inactive) |
| Cc1ccccc1-c1nc(CN2CCC(C(=O)NCCC3=CCCCC3)CC2)c(C)o1 | 87.6% (inactive) |
| Cc1ccc(S(=O)(=O)c2c(C)nn(C(C)(C)C)c2OC(=O)c2cccs2)cc1 | 104% (inactive) |
| CCn1c(SCC(N)=O)nnc1-c1ccc2[nH]c(C)c(C)c2c1 | 99.8% (inactive) |
| O=C(COC(=O)c1cccnc1Nc1cccc(C(F)(F)F)c1)NCc1ccc2c(c1)OCO2 | 130% (inactive) |
| Cc1ccc(Cn2c(SCC(=O)Nc3cc(C)on3)nc3ccccc3c2=O)cc1 | 80.1% (inactive) |
| Cc1cccc(-c2nc(CN3CCCC(C(=O)NC4CCCCCC4)C3)c(C)o2)c1 (stereo not drawn) | 90.9% (inactive) |
| CCCCCCOC(=O)C(C#N)c1nc2ccccc2nc1N1CCN(C)CC1 (stereo not drawn) | 90.4% (inactive) |
| CCOc1cc(N2CCOCC2)c(OCC)cc1NC(=O)COc1ncnc2ccc(Br)cc12 | 100% (inactive) |
| O=C(CC1CCCCC1)c1c(O)c2ccccc2oc1=O | 88.5% (inactive) |
| O=C1CCCc2c1[nH]c1ccc(Br)cc21 | 107% (inactive) |
| CC(C)(C)c1ccc(-c2nnc(SCC(=O)O)n2N)cc1 | 103% (inactive) |
| c1ccc(-c2nccc(-c3ccc(-n4cnc5ccccc54)cc3)n2)cc1 | 115% (inactive) |
| Cc1ccc(-n2c(Cc3cccs3)nnc2SCC(=O)Nc2ccc(F)c(F)c2)cc1 | 95.7% (inactive) |
| CCCCc1oc2ccccc2c1C(=O)c1cc(I)c(OCCN(CC)CC)c(I)c1 | 88% (inactive) |
| CCOC(=O)c1c(C)[nH]c(C(=O)OC/C(O)=C(\C#N)c2nc3ccccc3[nH]2)c1C | 113% (inactive) |
| CCOc1ccc(NC(=O)c2cc3n(n2)C(C(F)(F)F)CC(c2ccco2)N3)cc1 (stereo not drawn) | 106% (inactive) |
| CCCCCCn1c(O)c(C=NC2CCCCC2N)c(=O)[nH]c1=O (stereo not drawn) | 113% (inactive) |
| COc1cc(NC(=O)Nc2ccccc2)c(OC)cc1NC(=O)CN1CCCCC1 | 82.8% (inactive) |
| O=C(CN1CCN(S(=O)(=O)c2ccc(F)cc2)CC1)Nc1ccc2c(c1)OCO2 | 104% (inactive) |
| CCn1nc(C(=O)NC2=NCCS2)c2ccccc2c1=O | 103% (inactive) |

| SMILES | viability |
| --- | --- |
| CCc1ccc(NC(=O)CCc2nc3cccnc3n2Cc2ccc(OC)cc2)cc1 | 90.2% (inactive) |
| COc1ccc(OC)c(C(=O)CSc2nnc(-c3ccc(OC)c(OC)c3)o2)c1 | 88.4% (inactive) |
| CC(=O)Oc1ccc(N2C(=O)C3C(C2=O)C2(C)C=CC3(C)O2)cc1 (stereo not drawn) | 103% (inactive) |
| N#CCc1nc2c3c4c(sc3ncn2n1)CCCC4 | 102% (inactive) |
| COc1ccc2nc(NC(=O)CSC3=NCCS3)sc2c1 | 110% (inactive) |
| CCOC(=O)c1sc(NC(=O)CSc2nnnn2-c2ccc(C)cc2C)nc1C | 81.2% (inactive) |
| CC1CCCN(c2oc(-c3cccc4ccccc34)nc2C#N)C1 (stereo not drawn) | 99.6% (inactive) |
| Cc1cc(C)n(-c2nc(NCCCO)c3c4c(sc3n2)CCCC4)n1 | 88.8% (inactive) |
| Cn1c(CNc2cccc(Cl)c2)nnc1SCC(=O)OC1CCCCC1 | 86.7% (inactive) |
| Cc1ccc2c(c1)c1c(n2CC(O)Cn2c(C)nc3ccccc32)/C(=N\O)CCC1 (stereo not drawn) | 89.6% (inactive) |
| O=C(Nc1ccccc1)c1cccc(-c2nnc(-c3ccccc3)o2)c1 | 102% (inactive) |
| COC(=O)C1=C(O)/C(=C\c2ccc(CNC(=O)C(=O)Nc3ccc(C)c(C)c3)o2)N=C1C | 101% (inactive) |
| Cc1ccc(N=Nc2c(C)[nH][nH]c2=O)c(C)c1 | 97.6% (inactive) |
| O=C(Nc1ccc2nn(-c3ccccc3)nc2c1)c1ccc2c(c1)OCO2 | 121% (inactive) |
| O=C(Nc1ccc2nn(-c3ccccc3)nc2c1)c1ccc2c(c1)OCCO2 | 105% (inactive) |
| Cc1nc2c(-c3ccccc3)c(C)[nH]n2c(=O)c1Cl | 119% (inactive) |
| COc1ccc(C(c2sc3ncnn3c2O)N2CC(C)OC(C)C2)cc1OC (stereo not drawn) | 98.1% (inactive) |
| Cc1ccc(-n2c(SCC(=O)Nc3ccc4c(c3)OCO4)nnc2-c2ccccn2)cc1 | 103% (inactive) |
| O=C(CSc1ccc2c(c1)OCCO2)Nc1ccc(Cl)cn1 | 94.9% (inactive) |
| CC1CCN(S(=O)(=O)c2ccc(NC(=O)Cn3nnc(-c4ccccc4F)n3)cc2)CC1 | 90.8% (inactive) |
| c1ccc2c(c1)oc1c(NCCCN3CCOCC3)ncnc12 | 95.2% (inactive) |
| COc1ccc(N/N=C2/CCCCC2=O)cc1 | 123% (inactive) |

System: LL 47 lung fibroblast viability, ATP luminescence
Assay: as above
Details: not given
Method in brief: as §1

| SMILES | EC50 |
| --- | --- |
| CCN(CC)CCn1c(=N)n(CCOc2ccccc2)c2ccccc21 | 10.7 µM |
| CCCCN(C)S(=O)(=O)c1ccc(C(=O)Nc2nnc(-c3cccs3)o2)cc1 | 11.5 µM |
| c1ccc2c(c1)oc1c(Nc3ccc(CN4CCOCC4)cc3)ncnc12 | 17.2 µM |
| O=C(Nc1ccc(N2CCOCC2)cc1)Nc1ccc2nc(-c3ccco3)c(-c3ccco3)nc2c1 | 2.18 µM |
| O=c1[nH]c2ccccc2n1C1CCN(CCCC(c2ccc(F)cc2)c2ccc(F)cc2)CC1 | 13.6 µM |
| CCOC(=O)/C=C/S(=O)(=O)c1ccc(NC(C)=O)cc1 | 6.96 µM |
| CC(C)(C)c1nn(-c2ccccc2)c2[nH]c(=O)c(CNCc3ccc4c(c3)OCO4)cc12 | 20.6 µM |
| N#CCC(=O)Nc1ncn(Cc2ccccc2Cl)n1 | 19.7 µM |
| c1ccc(-c2noc(-c3ccc4c(c3)OCO4)n2)nc1 | 10.5 µM |
| CCOC(=O)c1cnc(-n2nc(C)cc2C)nc1NC1CCCCC1 | 14.2 µM |
| CCSc1nnc(NC(=O)c2ccccn2)s1 | 16.5 µM |
| Cc1ccc2[nH]c3c(c2c1)CCCC3=O | > 10 µM (inactive) |
| O=S1(=O)C=C(Sc2nnc(-c3ccccc3)o2)c2ccccc21 | 1.71 µM |
| O=C(Nc1nccs1)c1c(O)c2cccc3c2n(c1=O)CCC3 | 15.2 µM |
| O=C1CC(c2ccco2)Cc2nc(Nc3nc(-c4ccccc4)c4ccccc4n3)ncc21 (stereo not drawn) | 14 µM |
| Cc1ccsc1/C=C/c1ccc2cccc(O)c2n1 | 10.9 µM |
| Cc1sc2ncnc(NCC(C)(C)N3CCOCC3)c2c1C | > 10 µM (inactive) |
| COc1ccc(C(=O)C(CN2CCOCC2)c2ccccc2)cc1 (stereo not drawn) | 4.7 µM |
| Cc1ccc(S(=O)(=O)N2CCCN(S(=O)(=O)c3ccc(C(F)(F)F)cc3)CC2)cc1 | 16.1 µM |
| CCOc1ccccc1-n1c(CN2CCN(C(=O)c3ccco3)CC2)nc2ccccc2c1=O | 5.7 µM |

| SMILES | EC50 |
| --- | --- |
| Cc1cc(C)c2oc(-c3ccc(Cl)c(NC(=O)c4ccc(C#N)cc4F)c3)nc2c1 | 6.89 µM |
| COc1ccc(CC(=O)Nc2ccc(-c3nnc(-c4ccc(C)cc4)o3)cc2)cc1 | 12.8 µM |
| Cn1c2ccccc2c(=O)c2c(=O)n(C3CCCCC3)c(-c3cccs3)nc21 | 14.2 µM |
| COC(=O)C(CC(=O)c1ccc(Br)cc1)n1ccnc1 (stereo not drawn) | 14.7 µM |
| COc1ccccc1-c1nnc2n1N=C(c1ccc(O)c(O)c1)CS2 | 2.68 µM |
| CC(=O)C(C(C)=O)c1c(Cl)c(O)c(O)c2c(C(=O)c3ccccc3)coc12 | 14.5 µM |
| COc1ccc(CN=C(C)c2c(C(F)(F)F)[nH]n(-c3nc4ccccc4s3)c2=O)cc1 | 18 µM |
| O=C(c1ccc(F)cc1)C(CN1CCOCC1)c1ccccc1 (stereo not drawn) | 6.42 µM |
| O=C1CC(Sc2nnc(-c3ccccc3O)o2)C(=O)N1c1ccccc1 (stereo not drawn) | 20.8 µM |
| Cc1cccc(N2CCN(C(=O)Cn3sc4nc(C)cc(C)c4c3=O)CC2C)c1 (stereo not drawn) | 9.93 µM |
| Cc1ccc(C(=O)c2c(C)oc3c2C(=O)C(=O)c2ccccc2-3)cc1 | 3.46 µM |
| Oc1cccc2ccc(/C=C/c3cccs3)nc12 | 9.71 µM |
| COc1cccc2sc(Nc3nc(C)c(C(C)=O)s3)nc12 | 5.54 µM |
| Cn1cc(/C=N/n2cnc3scc(-c4ccccc4)c3c2=O)c2ccccc21 | 12.9 µM |
| O=C(Nc1cccnc1)c1ccc(Br)s1 | 13.1 µM |
| O=[N+]([O-])c1ccc(Sc2cccc3cccnc23)c([N+](=O)[O-])c1 | 5.03 µM |
| Cc1cc(C)n(S(=O)(=O)/C=C/c2ccccc2)n1 | 9.12 µM |
| N#Cc1c(NCCN)nc(-c2ccco2)c2c1CCCC2 | 11.7 µM |
| CC(C)COC(=O)c1ccc2c(c1O)C(=O)c1ccccc1C2=O | 17.9 µM |
| CCn1c(SCC(=O)Nc2cc(C)on2)nc2sc3c(c2c1=O)CCCC3 | > 10 µM (inactive) |

| SMILES | EC50 |
| --- | --- |
| COc1ccc2nc(Nc3nc(CSc4nnnn4-c4ccccc4)cc(=O)[nH]3)nc(C)c2c1 | 13.8 µM |
| CN1CCN(S(=O)(=O)c2ccc(NC(=O)Nc3cccc(Cl)c3)cc2)CC1 | 16.5 µM |
| O=C(Cc1sc(-c2ccccc2Cl)nc1-c1ccccc1)Nc1ccc(F)cc1 | 19.4 µM |
| CN1C[C@H](CNC(=O)OCc2ccccc2)C[C@@H]2c3cccc4c3c(cn4C)C[C@H]21 | 15 µM |
| CCc1ccc2c(c1)/C(=C/C(=O)c1cccs1)C(=O)N2 | 3.48 µM |
| O=C(C#Cc1cccc([N+](=O)[O-])c1)c1ccccc1 | 18.5 µM |
| COc1ccc(N2C(=O)CC(Sc3nnc(-c4ccccc4)o3)C2=O)cc1 (stereo not drawn) | 13.2 µM |
| Cc1ccc(/C=N/Nc2ncc(Cl)cc2Cl)s1 | 15.2 µM |
| CCOc1cc(N2CCOCC2)c(OCC)cc1NC(=O)COc1cccc2cccnc12 | 6.41 µM |
| CC1=CC(C)(C)Nc2ccc(OC(=O)CN3C(=O)C4CCCCC4C3=O)cc21 (stereo not drawn) | 12.4 µM |
| COC(=O)C1=C(O)/C(=C\c2ccc(CNC(=O)C(=O)Nc3ccc(C)cc3)o2)N=C1C | 9.27 µM |
| COc1ccc(CC(=O)Nc2ccc(-c3nc4cc(C)ccc4o3)c(O)c2)cc1OC | 18.6 µM |
| Cn1c(=NC(=O)CCl)sc2ccccc21 | < 0.039 µM |
| CCCCS(=O)(=O)/C=C\C=C/S(=O)(=O)CCCC | 0.936 µM |
| COC(=O)/C=C1\C(=O)N(c2nc3ccccc3s2)C(=S)N1c1ccc(F)cc1 | 17.8 µM |
| COC(=O)NC(=C(Cl)Cl)S(=O)(=O)c1ccccc1 | 12.2 µM |
| CCOC(=O)c1c(NC(=O)CSc2nc(C)cc(C)c2C#N)sc(C(C)=O)c1C | 13.5 µM |
| COc1ccc(C(=O)C(CN2CCOCC2)c2ccccc2)cc1F (stereo not drawn) | 5.53 µM |
| O=C(Oc1ccccc1)c1cccc2cccnc12 | 6.87 µM |
